Drawing on ChEMBL document CHEMBL1134850, “Biphenyl derivatives as novel dual NK(1)/NK(2)-receptor antagonists” (Bioorg Med Chem Lett, 2002), this text covers IC50 for 14 compounds.

Some results are limits rather than exact numbers.

As usually defined, the IC50 is the concentration that gives 50% inhibition.

Experiment [1] has as its target T1, Substance-K receptor (Homo sapiens, UniProt P21452).
T1 sequence (P21452 whole entry): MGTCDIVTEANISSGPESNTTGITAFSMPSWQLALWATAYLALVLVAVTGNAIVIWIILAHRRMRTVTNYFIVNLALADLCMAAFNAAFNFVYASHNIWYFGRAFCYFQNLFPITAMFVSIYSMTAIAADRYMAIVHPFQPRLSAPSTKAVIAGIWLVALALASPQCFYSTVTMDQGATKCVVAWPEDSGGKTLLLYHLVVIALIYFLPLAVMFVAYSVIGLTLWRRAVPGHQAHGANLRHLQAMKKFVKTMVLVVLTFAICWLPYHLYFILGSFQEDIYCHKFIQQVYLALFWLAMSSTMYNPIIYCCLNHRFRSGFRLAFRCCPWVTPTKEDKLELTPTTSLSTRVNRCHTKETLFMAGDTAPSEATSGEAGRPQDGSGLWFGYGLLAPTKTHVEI
In words: Binding affinity was determined by measuring the inhibition of 125 I-NKA binding to transfected CHO cells expressing human recombinant Tachykinin receptor 2. In kind it is cell-based. The method, boiled down:
(§1)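 Whole hNK2-transfected CHO cells (3 × 10⁵ per well) incubated 20 min at room temperature in 20 mM HEPES pH 7.4 with 2 mM MnSO₄ and 6 mM MgCl₂, 0.05 nM ¹²⁵I-NKA and varying test concentrations. Nonspecific binding defined with 50 nM NKA. Free ligand removed by rapid filtration, four ice-cold Tricine washes, filter-bound radioactivity by scintillation counting; triplicate samples.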

The target of experiment [2] is T1, Substance-K receptor. Nature of the experiment: Binding affinity by measuring the inhibition of 125 I-NKA binding to transfected CHO cells expressing human recombinant Tachykinin receptor 2. It counts as cell-based. The method, boiled down:
as §1

For the compound `CN(C)CCCNC(=O)c1ccc(-c2ccc(Cl)cc2)c(N(C)C(=O)c2cc(C(F)(F)F)cc(C(F)(F)F)c2)c1`, the IC50 at Substance-K receptor [1] turned out to be 0.108 µM.
On to `CN(O)C(=O)c1ccc(-c2ccc(Cl)cc2)c(N(C)C(=O)c2cc(C(F)(F)F)cc(C(F)(F)F)c2)c1`, for which the IC50 at Substance-K receptor [1] is more than 1 µM.
Turning to `CN(C(=O)c1ccccc1)c1cc(C(=O)NC2CCCCC2)ccc1-c1ccc(F)cc1`, the half-inhibitory concentration (IC50) at Substance-K receptor [2] is more than 1 µM.
As to `CN(C(=O)c1cc(C(F)(F)F)cc(C(F)(F)F)c1)c1cc(C(=O)NC2CCCCC2)ccc1-c1ccc(F)cc1`, the IC50 on Substance-K receptor [2] was 0.168 µM.
In the case of `CN(C(=O)c1cc(C(F)(F)F)cc(C(F)(F)F)c1)c1cc(C(=O)NC2CCCCC2)ccc1-c1ccc(Cl)cc1`, the IC50 at Substance-K receptor [1] was found to be 0.051 µM.
On to `COc1cc(C(=O)Nc2cc(C(=O)NC3CCCCC3)ccc2-c2ccc(Cl)cc2)cc(OC)c1OC`, for which the concentration for half-maximal inhibition (IC50) on Substance-K receptor [1] was determined as 0.03 µM.
Regarding `COc1cc(C(=O)N(C)c2cc(C(=O)N[C@@H]3CCCCNC3=O)ccc2-c2ccc(Cl)cc2)cc(OC)c1OC`, the IC50 at Substance-K receptor [1] was found to be 0.162 µM.
Take `CN(C(=O)c1cc(C(F)(F)F)cc(C(F)(F)F)c1)c1cc(C(=O)N[C@@H]2CCCCNC2=O)ccc1-c1ccc(Cl)cc1`: the IC50 on Substance-K receptor [2] turned out to be 0.07 µM.
In the case of `CN(C(=O)c1cc(C(F)(F)F)cc(C(F)(F)F)c1)c1cc(C(=O)N[C@@H]2CCCCNC2=O)ccc1-c1ccc(F)cc1`, at Substance-K receptor [2], the IC50 is 0.028 µM.
As for `CN(C)C(=O)c1ccc(-c2ccc(Cl)cc2)c(N(C)C(=O)c2cc(C(F)(F)F)cc(C(F)(F)F)c2)c1`, the IC50 on Substance-K receptor [1] turned out to be 0.5 µM.
Turning to `CN(C(=O)c1cc(C(F)(F)F)cc(C(F)(F)F)c1)c1cc(C(=O)N[C@@H]2CCCCNC2=O)ccc1-c1ccc(Cl)c(Cl)c1`, the IC50 on Substance-K receptor [2] is 0.043 µM.
Consider `CN(C(=O)c1cc(C(F)(F)F)cc(C(F)(F)F)c1)c1cc(C(=O)NC2CCCCNC2=O)ccc1-c1ccccc1` (centres undefined), for which the IC50 on Substance-K receptor [2] came out at 0.56 µM.
Regarding `COc1cc(C(=O)Nc2cc(C(=O)NC3CCCCNC3=O)ccc2-c2ccc(Cl)cc2)cc(OC)c1OC` (centres undefined), at Substance-K receptor [1], the IC50 is more than 1 µM.
`Cc1ccc(-c2ccc(C(=O)N[C@@H]3CCCCNC3=O)cc2N(C)C(=O)c2cc(C(F)(F)F)cc(C(F)(F)F)c2)cc1`: at Substance-K receptor [2], the IC50 came out at 0.181 µM.
